# According to ChEMBL document CHEMBL1687793, “Complementation of a Saccharomyces cerevisiae ERG11/CYP51 (sterol 14α-demethylase) doxycycline-regulated mutant and screening of the azole sensitivity of Aspergillus fumigatus isoenzymes CYP51A and CYP51B” (2010):
# Legend:
# Format in all cases: functional
# Saccharomyces cerevisiae [1] = test: Antimicrobial activity against Saccharomyces cerevisiae YUG37 transformed with plasmid carrying cyp51A gene with doxycycline-regulatable promoter by broth dilution method in presence of doxycycline
# In short: (§1)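 CLSI M27-A2 broth microdilution in induction medium (galactose plus raffinose, 2%) containing 5 μg ml−1 doxycycline. Inoculum 2.5 × 10^3 cells ml−1. Final fluconazole 0.031–16 μg ml−1; clotrimazole, itraconazole and posaconazole 0.004–2.0 μg ml−1. Plates incubated at 30°C and scored at 72 h. MIC is the lowest concentration giving ≥80% growth inhibition versus drug-free control wells.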
# Saccharomyces cerevisiae [2] = test: Antimicrobial activity against Saccharomyces cerevisiae YUG37 transformed with plasmid carrying cyp51B gene with doxycycline-regulatable promoter by broth dilution method in presence of doxycycline; in short: as §1
# Saccharomyces cerevisiae [3] = test: Antimicrobial activity against Saccharomyces cerevisiae YUG37 transformed with plasmid carrying cyp51A gene in reverse orientation without doxycycline-regulatable promoter by broth dilution method
# In short: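 Reverse-oriented cyp51A control strain tested in galactose/raffinose medium without doxycycline. Otherwise CLSI M27-A2 broth microdilution with inoculum 2.5 × 10^3 cells ml−1. Incubated at 30°C and read at 72 h. MIC is the lowest concentration giving ≥80% growth inhibition relative to control wells.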
# Saccharomyces cerevisiae [4] = test: Induction of 14alpha-Methylergosta 8,24-dien- 3beta-6alpha-diol production in Saccharomyces cerevisiae YUG37 transformed with plasmid carrying cyp51A gene with compound-regulatable promoter by GC-MS analysis
# In short: (§2)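 YUG37-erg11 yeast (native ERG11 under a doxycycline-regulatable promoter) carrying pYES2.1 with intronless A. fumigatus cyp51A or cyp51B. Single colonies, triplicate constructs, were grown in YM with 2% galactose/raffinose plus 5 μg ml−1 doxycycline for 72 h at 30°C and 180 rpm. Sterols were analysed by GC-MS and reported as mean % of sterol composition (SD).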
# Saccharomyces cerevisiae [5] = test: Induction of 14alpha-Methylergosta 8,24-dien- 3beta-6alpha-diol production in Saccharomyces cerevisiae YUG37 transformed with plasmid carrying cyp51B gene with compound-regulatable promoter by GC-MS analysis; in short: as §2
# Saccharomyces cerevisiae [6] = test: Induction of 14alpha-Methylergosta 8,24-dien- 3beta-6alpha-diol production in Saccharomyces cerevisiae YUG37 transformed with plasmid carrying cyp51A gene in reverse orientation without doxycycline-regulatable promoter by GC-MS analysis
# In short: (§3)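 The control was YUG37-erg11 transformed with pYES2.1 carrying reverse-oriented cyp51A, in triplicate. It was cultured 72 h (30°C, 180 rpm) in galactose/raffinose (2%) YM either with 5 μg ml−1 doxycycline or without doxycycline. GC-MS sterol profiling gave mean % of sterol composition (SD).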
# Saccharomyces cerevisiae [7] = test: Induction of ergosterol production in Saccharomyces cerevisiae YUG37 transformed with plasmid carrying cyp51A gene with compound-regulatable promoter by GC-MS analysis; in short: as §2
# Saccharomyces cerevisiae [8] = test: Induction of ergosterol production in Saccharomyces cerevisiae YUG37 transformed with plasmid carrying cyp51B gene with compound-regulatable promoter by GC-MS analysis; in short: as §2
# Saccharomyces cerevisiae [9] = test: Induction of ergosterol production in Saccharomyces cerevisiae YUG37 transformed with plasmid carrying cyp51A gene in reverse orientation without doxycycline-regulatable promoter by GC-MS analysis; in short: as §3
# Saccharomyces cerevisiae [10] = test: Induction of 4alpha-methylfecosterol production in Saccharomyces cerevisiae YUG37 transformed with plasmid carrying cyp51A gene with compound-regulatable promoter by GC-MS analysis; in short: as §2
# Saccharomyces cerevisiae [11] = test: Induction of 4alpha-methylfecosterol production in Saccharomyces cerevisiae YUG37 transformed with plasmid carrying cyp51B gene with compound-regulatable promoter by GC-MS analysis; in short: as §2
# Saccharomyces cerevisiae [12] = test: Induction of 4alpha-methylfecosterol production in Saccharomyces cerevisiae YUG37 transformed with plasmid carrying cyp51A gene in reverse orientation without doxycycline-regulatable promoter by GC-MS analysis; in short: as §3
# Saccharomyces cerevisiae [13] = test: Induction of 4,14alpha-dimethylcholesta 8,24-dienol production in Saccharomyces cerevisiae YUG37 transformed with plasmid carrying cyp51A gene with compound-regulatable promoter by GC-MS analysis; in short: as §2
# Saccharomyces cerevisiae [14] = test: Induction of 4,14alpha-dimethylcholesta 8,24-dienol production in Saccharomyces cerevisiae YUG37 transformed with plasmid carrying cyp51B gene with compound-regulatable promoter by GC-MS analysis; in short: as §2
# Saccharomyces cerevisiae [15] = test: Induction of 4,14alpha-dimethylcholesta 8,24-dienol production in Saccharomyces cerevisiae YUG37 transformed with plasmid carrying cyp51A gene in reverse orientation without doxycycline-regulatable promoter by GC-MS analysis; in short: as §3
# Saccharomyces cerevisiae [16] = test: Induction of lanosterol/obtusifoliol production in Saccharomyces cerevisiae YUG37 transformed with plasmid carrying cyp51A gene with compound-regulatable promoter by GC-MS analysis; in short: as §2
# Saccharomyces cerevisiae [17] = test: Induction of lanosterol/obtusifoliol production in Saccharomyces cerevisiae YUG37 transformed with plasmid carrying cyp51B gene with compound-regulatable promoter by GC-MS analysis; in short: as §2
# Saccharomyces cerevisiae [18] = test: Induction of lanosterol/obtusifoliol production in Saccharomyces cerevisiae YUG37 transformed with plasmid carrying cyp51A gene in reverse orientation without doxycycline-regulatable promoter by GC-MS analysis; conditions: in the assay text read “with doxycycline-regulatable promoter” for “without doxycycline-regulatable promoter”; in short: as §3
# Saccharomyces cerevisiae [19] = test: Ratio of MIC for Saccharomyces cerevisiae YUG37 transformed with plasmid carrying cyp51A gene with compound-regulatable promoter to MIC for Saccharomyces cerevisiae YUG37 transformed with plasmid carrying cyp51B gene with compound-regulatable promoter
smiles,measurement,setting,value
C[C@@H](c1ncncc1F)[C@](O)(Cn1cncn1)c1ccc(F)cc1F [VORICONAZOLE],MIC,Saccharomyces cerevisiae [1],0.004 µg/mL
same,MIC,Saccharomyces cerevisiae [2],0.004 µg/mL
same,MIC,Saccharomyces cerevisiae [3],0.004 µg/mL
CC[C@@H]([C@H](C)O)n1ncn(-c2ccc(N3CCN(c4ccc(OC[C@@H]5CO[C@@](Cn6cncn6)(c6ccc(F)cc6F)C5)cc4)CC3)cc2)c1=O [POSACONAZOLE],MIC,Saccharomyces cerevisiae [1],0.063 µg/mL
same,MIC,Saccharomyces cerevisiae [2],0.063 µg/mL
same,MIC,Saccharomyces cerevisiae [3],0.063 µg/mL
CCC(C)n1ncn(-c2ccc(N3CCN(c4ccc(OCC5COC(Cn6cncn6)(c6ccc(Cl)cc6Cl)O5)cc4)CC3)cc2)c1=O (stereo unspecified) [ITRACONAZOLE],MIC,Saccharomyces cerevisiae [1],0.125 µg/mL
same,MIC,Saccharomyces cerevisiae [2],0.125 µg/mL
same,MIC,Saccharomyces cerevisiae [3],0.031 µg/mL
C[C@H]1c2cccc(O)c2C(=O)C2=C(O)[C@]3(O)C(=O)C(C(N)=O)=C(O)[C@@H](N(C)C)[C@@H]3[C@@H](O)[C@@H]21.O [DOXYCYCLINE],Activity,Saccharomyces cerevisiae [4],20.5%
same,Activity,Saccharomyces cerevisiae [5],10.5%
same,Activity,Saccharomyces cerevisiae [6],51.1%
same,Activity,Saccharomyces cerevisiae [7],40.8%
same,Activity,Saccharomyces cerevisiae [8],39.5%
same,Activity,Saccharomyces cerevisiae [9],4%
same,Activity,Saccharomyces cerevisiae [10],2%
same,Activity,Saccharomyces cerevisiae [11],1.7%
same,Activity,Saccharomyces cerevisiae [12],1.9%
same,Activity,Saccharomyces cerevisiae [13],2.6%
same,Activity,Saccharomyces cerevisiae [14],2.9%
same,Activity,Saccharomyces cerevisiae [15],3.3%
same,Activity,Saccharomyces cerevisiae [16],34.1%
same,Activity,Saccharomyces cerevisiae [17],45.4%
same,Activity,Saccharomyces cerevisiae [18],40.6%
OC(Cn1cncn1)(Cn1cncn1)c1ccc(F)cc1F [FLUCONAZOLE],MIC,Saccharomyces cerevisiae [1],8 µg/mL
same,MIC,Saccharomyces cerevisiae [2],0.5 µg/mL
same,MIC,Saccharomyces cerevisiae [3],0.25 µg/mL
same,Ratio,Saccharomyces cerevisiae [19],16
Clc1ccccc1C(c1ccccc1)(c1ccccc1)n1ccnc1 [CLOTRIMAZOLE],MIC,Saccharomyces cerevisiae [1],0.016 µg/mL
same,MIC,Saccharomyces cerevisiae [2],0.016 µg/mL
same,MIC,Saccharomyces cerevisiae [3],0.016 µg/mL
